Assay results published in paper PMC6210075 (ACS Omega, 2018).

Assays:
rat FAAH = molecular target: T1, rat FAAH (Rattus norvegicus, UniProt P97612); experiment: FAAH fluorescent inhibition assay, rat brain microsomes; type: biochemical
T1 sequence (P97612 1-579): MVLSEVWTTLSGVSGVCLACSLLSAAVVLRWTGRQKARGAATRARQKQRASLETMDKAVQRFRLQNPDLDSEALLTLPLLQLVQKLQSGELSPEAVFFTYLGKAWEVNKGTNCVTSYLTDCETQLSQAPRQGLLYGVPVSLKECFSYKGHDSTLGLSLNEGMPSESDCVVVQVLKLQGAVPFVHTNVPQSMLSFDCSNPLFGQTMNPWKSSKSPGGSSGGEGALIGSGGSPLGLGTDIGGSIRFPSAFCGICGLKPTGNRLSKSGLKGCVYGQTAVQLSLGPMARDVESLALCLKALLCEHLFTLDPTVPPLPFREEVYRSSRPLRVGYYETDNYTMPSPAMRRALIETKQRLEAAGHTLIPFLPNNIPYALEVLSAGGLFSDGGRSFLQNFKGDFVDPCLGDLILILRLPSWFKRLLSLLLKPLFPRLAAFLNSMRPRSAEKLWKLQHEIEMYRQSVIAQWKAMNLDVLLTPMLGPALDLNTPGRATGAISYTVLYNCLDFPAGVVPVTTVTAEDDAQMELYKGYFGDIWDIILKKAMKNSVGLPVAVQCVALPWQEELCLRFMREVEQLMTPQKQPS
In short: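 Rat brain microsomes: tissue homogenized in 20 mM phosphate (pH 7.4, 5 mM EDTA), spun at 9000g for 20 min, then 100 000g for 1 h, and stored at −80 °C. OMP (100 μM final) in 0.1 M sodium phosphate pH 8, 0.1 mg/mL BSA, 2% DMSO, 37 °C. Fluorescence (ex 303/em 394 nm) read every 30 s for 10 min. No-enzyme background subtracted. IC50 from linear regression of log[I] vs % remaining activity; triplicates.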

sEH = molecular target: T2, sEH (Mus musculus, UniProt P34914); experiment: In vivo target engagement: residual sEH activity; conditions: mice, 1 mg/kg i.p. in DMSO, 4 h after dosing
T2 sequence (P34914 1-554): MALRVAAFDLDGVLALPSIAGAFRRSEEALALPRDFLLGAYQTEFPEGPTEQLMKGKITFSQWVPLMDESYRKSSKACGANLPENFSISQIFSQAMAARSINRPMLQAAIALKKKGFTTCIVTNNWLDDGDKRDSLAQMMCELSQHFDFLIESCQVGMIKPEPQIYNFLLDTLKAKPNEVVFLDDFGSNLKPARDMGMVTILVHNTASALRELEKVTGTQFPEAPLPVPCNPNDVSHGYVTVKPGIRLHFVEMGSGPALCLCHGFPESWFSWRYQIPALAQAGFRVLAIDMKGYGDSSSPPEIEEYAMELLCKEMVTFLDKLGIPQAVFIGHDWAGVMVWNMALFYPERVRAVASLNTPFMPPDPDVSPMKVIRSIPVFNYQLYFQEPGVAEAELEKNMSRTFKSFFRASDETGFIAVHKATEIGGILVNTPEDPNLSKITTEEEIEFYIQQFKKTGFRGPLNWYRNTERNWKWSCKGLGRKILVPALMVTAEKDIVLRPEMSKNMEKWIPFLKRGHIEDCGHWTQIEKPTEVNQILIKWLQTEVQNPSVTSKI

human CES2 = molecular target: T3, human CES2 (Homo sapiens, UniProt O00748); experiment: Esterase assay, CES2; type: biochemical
T3 sequence (O00748 27-559): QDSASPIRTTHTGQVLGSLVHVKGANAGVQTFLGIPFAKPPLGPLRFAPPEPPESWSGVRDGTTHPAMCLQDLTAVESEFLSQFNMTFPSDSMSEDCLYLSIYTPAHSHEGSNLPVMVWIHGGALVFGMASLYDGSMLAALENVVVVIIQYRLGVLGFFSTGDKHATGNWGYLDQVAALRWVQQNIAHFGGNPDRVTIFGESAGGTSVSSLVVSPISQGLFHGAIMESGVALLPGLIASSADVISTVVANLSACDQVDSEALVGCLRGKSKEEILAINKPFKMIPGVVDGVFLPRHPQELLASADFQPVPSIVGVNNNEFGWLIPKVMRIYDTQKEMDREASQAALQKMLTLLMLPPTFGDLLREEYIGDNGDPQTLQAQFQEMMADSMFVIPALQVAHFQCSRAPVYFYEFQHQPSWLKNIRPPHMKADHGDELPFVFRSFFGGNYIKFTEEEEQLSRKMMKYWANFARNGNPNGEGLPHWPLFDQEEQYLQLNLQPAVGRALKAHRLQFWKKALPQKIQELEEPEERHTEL
In short: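 Crude recombinant human CES2 extract was used with 5 min inhibitor preincubation in 0.1 M sodium phosphate, pH 8, 0.1 mg/mL BSA, 2% final DMSO. Substrate was cyano(6-methoxynaphthalen-2-yl)methyl acetate (50 μM final). […] Triplicates.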

mouse FAAH = molecular target: T4, mouse FAAH (Mus musculus, UniProt O08914); experiment: FAAH fluorescent inhibition assay, mouse crude tissue homogenate; type: biochemical; conditions: FAAH IC50 (5 min pre-incubation)
T4 sequence (O08914 1-579): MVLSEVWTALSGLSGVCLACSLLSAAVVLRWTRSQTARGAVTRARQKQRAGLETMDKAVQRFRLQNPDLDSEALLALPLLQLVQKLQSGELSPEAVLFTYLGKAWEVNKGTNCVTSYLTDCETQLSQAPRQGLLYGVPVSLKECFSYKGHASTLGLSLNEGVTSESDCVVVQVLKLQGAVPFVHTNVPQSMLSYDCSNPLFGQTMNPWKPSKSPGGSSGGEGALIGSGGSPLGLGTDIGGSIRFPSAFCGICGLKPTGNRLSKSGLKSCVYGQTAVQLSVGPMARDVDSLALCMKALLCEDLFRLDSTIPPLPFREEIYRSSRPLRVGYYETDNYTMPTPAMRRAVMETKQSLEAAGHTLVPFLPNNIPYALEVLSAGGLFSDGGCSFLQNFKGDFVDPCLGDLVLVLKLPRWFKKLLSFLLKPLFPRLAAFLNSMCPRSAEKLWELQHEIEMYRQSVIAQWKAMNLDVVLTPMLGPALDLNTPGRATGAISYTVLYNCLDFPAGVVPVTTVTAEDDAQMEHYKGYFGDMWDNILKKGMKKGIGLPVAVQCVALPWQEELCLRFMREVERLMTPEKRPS

[1] = Cassette dosing pharmacokinetics in rats; type: in vivo; conditions: male, Sprague-Dawley, rat, whole blood, po, 1 mg/kg
In short: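 Test compounds were given as a cassette cocktail at 1 mg/kg each, p.o. in PEG300, to groups of 4 rats or 4 mice. Blood was taken by tail vein at set intervals and group averages were used.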

[2] = FAAH IC50 (60 min pre-incubation), 60 min pre-incubation

SMILES | IC50 (rat FAAH; [2]) [nM] | residual brain sEH activity, % of control (sEH) [%] | IC50 (human CES2) [nM] | IC50 (mouse FAAH) [nM] | AUC [1] [µM·h] | Cmax [1] [nM] | IC50 (rat FAAH; FAAH IC50 (5 min pre-incubation), 5 min pre-incubation) [nM]
O=C(Nc1cccnc1)N1CCC(Cc2cccc(Oc3ccc(C(F)(F)F)cn3)c2)CC1 [PF-3845, reference compound] | 0.2 | 63 ± 14 | 1100 |  |  |  | 
O=C(Nc1ccc(C(F)(F)F)cc1F)N1CCC(Cc2cccc(Oc3ccc(C(F)(F)F)cn3)c2)CC1 [compound 18] | 1100 |  |  | > 10000 | 0.6 | 58 | > 10000
